Reference: ChEMBL document CHEMBL4052817 (J Med Chem, 2017)
Calls of active or inactive are those of the source. The calls are words filed in the database; no cut-off is given here.

Assays:
[1] = system: Mus musculus; assay: AUC (infinity) in CD-1 mouse assessed as (R)-3-(5-fluoro-1H-indol-3-yl)pyrrolidine-2,5-dione at 1 mg/kg, iv by LC-MS/MS method; type: ADME, organism-based; design: dose 1 mg/kg, route intravenous, time infinity; details: in vivo
Outline: (§1)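 Racemate given as a single 1 mg/kg IV dose to male CD-1 mice, Wistar-Han rats or beagle dogs (n=3 per species). Plasma levels of the (R)-enantiomer measured by chiral LC-MS/MS. Mean AUCinf, CLp, Vss and t1/2 reported.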

[2] = system: MC-38; assay: Antitumor activity against mouse MC38 tumor model administered as monotherapy; type: functional
[3] = target: T1, Cytochrome P450 2C19 (Homo sapiens, UniProt P33261); assay: Inhibition of CYP2C19 (unknown origin); type: ADME
[4] = system: Rattus norvegicus; assay: Cmax in Wistar-Han rat assessed as (R)-3-(5-fluoro-1H-indol-3-yl)pyrrolidine-2,5-dione at 3 mg/kg, po; type: ADME, organism-based; design: dose 3 mg/kg, route oral; details: in vivo
[5] = Ratio of unbound drug level in brain to plasma in po dosed rat assessed as (R)-3-(5-fluoro-1H-indol-3-yl)pyrrolidine-2,5-dione; type: ADME, organism-based
Outline: (§2)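 Racemate dosed orally to rats; active enantiomer measured in brain, CSF and plasma; total brain/plasma ratio and unbound brain/unbound plasma ratio calculated.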

[6] = Drug metabolism in mouse hepatocytes assessed as oxidation; type: ADME, cell-based, Hepatocyte
[7] = Drug metabolism in dog hepatocytes assessed as oxidation; type: ADME, cell-based, Canis lupus familiaris, Hepatocyte
[8] = system: CT26; assay: Antitumor activity against mouse CT26 tumor model administered as monotherapy; type: functional
[9] = Intrinsic apparent clearance in dog hepatocytes assessed per million cells; type: ADME, cell-based, Canis lupus familiaris, Hepatocyte
[10] = Drug excretion in dog urine assessed as (R)-3-(5-fluoro-1H-indol-3-yl)pyrrolidine-2,5-dione; type: ADME, Canis lupus familiaris; details: in vivo
Outline: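 Racemate dosed to rats (urine and bile collected) and to dogs (urine collected). The percentage of the dose excreted as unchanged (R)-enantiomer was measured.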

[11] = system: Rattus norvegicus; assay: AUC (infinity) in Wistar-Han rat assessed as (R)-3-(5-fluoro-1H-indol-3-yl)pyrrolidine-2,5-dione at 3 mg/kg, po; type: ADME, organism-based; design: dose 3 mg/kg, route oral, time infinity; details: in vivo
[12] = system: Hepatocyte; assay: Induction of CYP3A4 mRNA expression in human hepatocytes at <100 uM; type: ADME, cell-based
[13] = system: Mus musculus; assay: AUC (infinity) in CD-1 mouse assessed as (R)-3-(5-fluoro-1H-indol-3-yl)pyrrolidine-2,5-dione at 3 mg/kg, po; type: ADME, organism-based; design: dose 3 mg/kg, route oral, time infinity; details: in vivo
[14] = system: Mus musculus; assay: Half life in CD-1 mouse assessed as (R)-3-(5-fluoro-1H-indol-3-yl)pyrrolidine-2,5-dione at 1 mg/kg, iv by LC-MS/MS method; type: ADME, organism-based; details: in vivo; outline: as §1
[15] = system: CT26; assay: Antitumor activity against mouse CT26 tumor model administered as […] co-treated with anti-PDL1 mAb; type: functional
[16] = target: T1, Cytochrome P450 2C19; assay: Time/NADPH-dependent inhibition of CYP2C19 (unknown origin); type: ADME
[17] = Total brain to plasma partition coefficient, Kp in po dosed rat assessed as (R)-3-(5-fluoro-1H-indol-3-yl)pyrrolidine-2,5-dione; type: ADME, organism-based; outline: as §2
[18] = target: Broad substrate specificity ATP-binding cassette transporter ABCG2 (Homo sapiens, UniProt Q9UNQ0); assay: Inhibition of BCRP (unknown origin) transfected in MDCK cells assessed as decrease in pitavastatin transport; type: cell-based
[19] = system: Rattus norvegicus; assay: Oral bioavailability in Wistar-Han rat assessed as (R)-3-(5-fluoro-1H-indol-3-yl)pyrrolidine-2,5-dione at 3 mg/kg; type: ADME, organism-based; details: in vivo
[20] = system: Hepatocyte; assay: Induction of CYP1A2 mRNA expression in human hepatocytes at <100 uM; type: ADME, cell-based
[21] = Inhibition of human p-gp transfected in MDCK cells assessed as decrease in digoxin transport; type: cell-based
[22] = target: Cytochrome P450 3A4 (Homo sapiens, UniProt P08684); assay: Time-dependent inhibition of CYP3A4 (unknown origin); type: ADME
[23] = Intrinsic apparent clearance in mouse hepatocytes assessed per million cells; type: ADME, cell-based, Hepatocyte
[24] = system: Canis familiaris; assay: Tmax in beagle dog assessed as (R)-3-(5-fluoro-1H-indol-3-yl)pyrrolidine-2,5-dione at 3 mg/kg, po; type: ADME, organism-based, Canis lupus familiaris; details: in vivo
[25] = system: Mus musculus; assay: Half life in CD-1 mouse assessed as (R)-3-(5-fluoro-1H-indol-3-yl)pyrrolidine-2,5-dione at 3 mg/kg, po; type: ADME, organism-based; details: in vivo
[26] = system: Panc02; assay: Antitumor activity against mouse Pan02 tumor model administered as monotherapy; type: functional
[27] = system: Mus musculus; assay: Cmax in CD-1 mouse assessed as (R)-3-(5-fluoro-1H-indol-3-yl)pyrrolidine-2,5-dione at 3 mg/kg, po; type: ADME, organism-based; design: dose 3 mg/kg, route oral; details: in vivo
[28] = system: Rattus norvegicus; assay: Half life in Wistar-Han rat assessed as (R)-3-(5-fluoro-1H-indol-3-yl)pyrrolidine-2,5-dione at 3 mg/kg, po; type: ADME, organism-based; details: in vivo
[29] = target: Indoleamine 2,3-dioxygenase 2 (Homo sapiens) (UniProt Q6ZQW0); assay: Inhibition of human recombinant IDO-2 up to 200 uM using tryptophan as substrate after 22 mins by LC-MS/MS method
Outline: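 Human IDO2 at 250 nM with inhibitor in duplicate, room temperature, in Mg/Ca-free PBS with 20 mM ascorbate, 10 μM methylene blue, 800 nM catalase, 15 μM tryptophan; HCl stop after 22 min; kynurenine quantified by RapidFire SPE-MS/MS; two replicates, geometric means.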

[30] = Drug metabolism in human hepatocytes assessed as hydrolysis; type: ADME, cell-based, Hepatocyte

T1 sequence (P33261 whole entry): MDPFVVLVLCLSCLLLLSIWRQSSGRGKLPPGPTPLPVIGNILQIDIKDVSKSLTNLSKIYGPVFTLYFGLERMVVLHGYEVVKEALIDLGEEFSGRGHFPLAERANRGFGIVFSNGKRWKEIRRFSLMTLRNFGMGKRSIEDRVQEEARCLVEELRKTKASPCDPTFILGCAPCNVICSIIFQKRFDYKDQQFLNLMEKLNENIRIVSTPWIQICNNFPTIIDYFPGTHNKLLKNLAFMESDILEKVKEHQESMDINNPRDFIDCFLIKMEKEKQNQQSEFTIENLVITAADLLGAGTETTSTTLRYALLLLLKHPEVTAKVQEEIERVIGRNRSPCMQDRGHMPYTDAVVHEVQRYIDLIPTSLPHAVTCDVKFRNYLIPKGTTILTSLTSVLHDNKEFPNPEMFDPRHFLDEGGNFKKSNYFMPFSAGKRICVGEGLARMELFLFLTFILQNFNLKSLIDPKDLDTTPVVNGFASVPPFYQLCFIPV
Chain of Broad substrate specificity ATP-binding cassette transporter ABCG2 (Q9UNQ0 whole entry): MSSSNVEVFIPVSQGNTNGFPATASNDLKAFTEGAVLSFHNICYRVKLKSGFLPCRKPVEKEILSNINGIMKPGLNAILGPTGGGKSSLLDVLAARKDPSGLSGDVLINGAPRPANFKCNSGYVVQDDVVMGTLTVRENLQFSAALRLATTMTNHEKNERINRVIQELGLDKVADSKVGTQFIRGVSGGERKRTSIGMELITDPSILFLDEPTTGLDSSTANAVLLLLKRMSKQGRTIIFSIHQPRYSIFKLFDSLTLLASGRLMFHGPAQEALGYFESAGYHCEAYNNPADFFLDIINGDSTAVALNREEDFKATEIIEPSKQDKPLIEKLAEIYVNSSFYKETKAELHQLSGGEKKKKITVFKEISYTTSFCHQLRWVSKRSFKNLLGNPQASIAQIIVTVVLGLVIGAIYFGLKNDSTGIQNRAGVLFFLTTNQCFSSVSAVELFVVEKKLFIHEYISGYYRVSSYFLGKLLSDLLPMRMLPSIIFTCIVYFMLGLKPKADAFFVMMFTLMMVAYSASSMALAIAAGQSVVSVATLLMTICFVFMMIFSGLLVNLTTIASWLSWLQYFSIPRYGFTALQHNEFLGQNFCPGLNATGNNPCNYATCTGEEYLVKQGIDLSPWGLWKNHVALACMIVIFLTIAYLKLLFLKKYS
Chain of Indoleamine 2,3-dioxygenase 2 (Homo sapiens) (Q6ZQW0 whole entry): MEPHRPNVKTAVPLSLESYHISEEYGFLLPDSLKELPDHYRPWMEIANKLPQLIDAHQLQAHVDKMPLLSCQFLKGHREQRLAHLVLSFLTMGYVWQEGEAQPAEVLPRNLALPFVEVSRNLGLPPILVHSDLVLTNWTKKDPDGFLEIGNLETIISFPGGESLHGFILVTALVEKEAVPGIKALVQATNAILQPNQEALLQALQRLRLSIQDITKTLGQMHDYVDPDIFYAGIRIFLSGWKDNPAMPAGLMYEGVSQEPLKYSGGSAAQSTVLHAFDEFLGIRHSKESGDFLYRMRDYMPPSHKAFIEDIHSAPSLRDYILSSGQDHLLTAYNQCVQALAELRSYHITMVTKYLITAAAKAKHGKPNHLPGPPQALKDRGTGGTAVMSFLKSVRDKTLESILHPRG
Chain of Cytochrome P450 3A4 (P08684 whole entry): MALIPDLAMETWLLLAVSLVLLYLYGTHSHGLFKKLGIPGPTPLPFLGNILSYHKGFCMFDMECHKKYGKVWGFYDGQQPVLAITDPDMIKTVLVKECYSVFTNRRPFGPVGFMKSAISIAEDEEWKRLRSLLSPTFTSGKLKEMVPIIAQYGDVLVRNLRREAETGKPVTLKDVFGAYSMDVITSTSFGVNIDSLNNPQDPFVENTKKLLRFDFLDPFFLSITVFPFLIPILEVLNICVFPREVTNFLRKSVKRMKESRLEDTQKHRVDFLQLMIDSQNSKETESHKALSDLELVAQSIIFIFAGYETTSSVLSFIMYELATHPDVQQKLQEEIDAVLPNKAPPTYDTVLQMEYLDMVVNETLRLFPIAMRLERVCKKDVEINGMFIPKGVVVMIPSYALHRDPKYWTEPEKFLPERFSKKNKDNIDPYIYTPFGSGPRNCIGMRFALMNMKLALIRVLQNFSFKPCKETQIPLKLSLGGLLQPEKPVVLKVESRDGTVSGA

Question: Which results are given for `O=C1CC(c2c[nH]c3ccc(F)cc23)C(=O)N1` (stereo not given) [PF-06840003]?
Answer: AUC [1]: 1.16 µg·h/mL; Activity [2]: Active; IC50 [3]: 78 µM; Cmax [4]: 0.985 µg/mL; K(p,uu,brain) [5]: 0.2; Drug metabolism [6]: Metabolite_Detected; Drug metabolism [7]: Metabolite_Detected; Activity [8]: Active; CLH(app) [9]: 10.3 µL/min; Drug excretion [10]: < 1 %ID; AUC [11]: 6.94 µg·h/mL; Activity [12]: Not Active; AUC [13]: 2.17 µg·h/mL; t1/2 [14]: 2.5 h; Activity [15]: Active; inhibition (INH) [16]: Not Active; Kp [17]: 0.51; IC50 [18]: 65.4 µM; F [19]: 94%; Activity [20]: Not Active; IC50 [21]: > 300 µM; TDI [22]: Not Active; CLH(app) [23]: 2.4 µL/min; Tmax [24]: 0.25 h; t1/2 [25]: 2.48 h; Activity [26]: Active; Cmax [27]: 0.538 µg/mL; t1/2 [28]: 2.42 h; inhibition [29]: inactive; Drug metabolism [30]: Metabolite_Detected
